Reference: ChEMBL document CHEMBL1687824, “Overexpression of patA and patB, which encode ABC transporters, is associated with fluoroquinolone resistance in clinical isolates of Streptococcus pneumoniae” (2011)
Converted amounts (≈) assume the structure as drawn.

Columns and labels:
Format in all cases: functional
Streptococcus pneumoniae [1] = assay: Antibacterial activity against fluoroquinolone-resistant Streptococcus pneumoniae M79 FQ-R overexpressing patA, patB by standardized agar doubling dilution method
Procedure, shortened: (§1)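 Clinical S. pneumoniae isolates grown in BHI broth 24 h at 37°C in 5% CO2. MICs by agar doubling dilution per BSAC guidelines, alone or with efflux inhibitor reserpine (20 μg/ml) or sodium orthovanadate (50 μM). Synergy defined as ≥2-dilution MIC reduction in presence of inhibitor.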

Streptococcus pneumoniae [2] = assay: Antibacterial activity against fluoroquinolone, dye-resistant Streptococcus pneumoniae M74 overexpressing patA, patB by standardized agar doubling dilution method
Procedure, shortened: (§2)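 MIC by agar doubling dilution following BSAC guidelines. Strains grown in brain heart infusion broth 24 h at 37°C in 5% CO2. Where an efflux pump inhibitor applies, MIC redetermined with reserpine at 20 μg/ml or sodium orthovanadate at 50 μM. Synergy taken as a fall in MIC of ≥2 dilutions with inhibitor present. Dye resistance defined relative to R6 (both dyes ≥2 dilutions higher).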

Streptococcus pneumoniae [3] = assay: Antibacterial activity against Streptococcus pneumoniae M306 overexpressing patA, patB and inactivated patB with single mutation by standardized agar doubling dilution method in presence of 50 uM sodium orthovanadate efflux pump inhibitor
Procedure, shortened: (§3)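 MICs determined by BSAC standardized agar doubling dilution. Strains were grown in brain heart infusion broth for 24 h at 37°C in 5% CO2. Inhibitor arms had reserpine at 20 μg/ml or sodium orthovanadate at 50 μM in the agar. Mutants were made by transforming magellan2 insertion amplimers into clinical isolates and selecting on spectinomycin 100 mg/liter, with a no-DNA spontaneous-mutation control.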

Streptococcus pneumoniae [4] = assay: Antibacterial activity against fluoroquinolone, dye-susceptible Streptococcus pneumoniae M295 S overexpressing patA, patB by standardized agar doubling dilution method in presence of 50 uM sodium orthovanadate efflux pump inhibitor
Procedure, shortened: (§4)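 MIC by agar doubling dilution per BSAC guidelines; strains pregrown in brain heart infusion broth 24 h, 37°C, 5% CO2. MICs measured alone and with efflux pump inhibitors reserpine (20 μg/ml) or sodium orthovanadate (50 μM); synergy defined as ≥2-dilution MIC reduction in presence of inhibitor.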

Streptococcus pneumoniae [5] = assay: Antibacterial activity against Streptococcus pneumoniae M55B overexpressing patA, patB and inactivated patB with single mutation by standardized agar doubling dilution method in presence of 20 ug/ml reserpine efflux pump inhibitor
Procedure, shortened: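 MICs were determined by BSAC agar doubling dilution in the presence of reserpine at 20 μg/ml. Strains were grown in BHI broth for 24 h at 37°C in 5% CO2, with R6 as control. Synergy was defined as an MIC drop of ≥2 dilutions with the inhibitor.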

Streptococcus pneumoniae [6] = assay: Antibacterial activity against Streptococcus pneumoniae M303 overexpressing patA, patB and inactivated patA with single mutation by standardized agar doubling dilution method in presence of 20 ug/ml reserpine efflux pump inhibitor; procedure, shortened: as §3
Streptococcus pneumoniae [7] = assay: Antibacterial activity against fluoroquinolone-resistant Streptococcus pneumoniae M97 FQ-R overexpressing patA, patB by standardized agar doubling dilution method in presence of 50 uM sodium orthovanadate efflux pump inhibitor; procedure, shortened: as §4
Streptococcus pneumoniae [8] = assay: Antibacterial activity against Streptococcus pneumoniae M311B overexpressing patA, patB and inactivated patB with single mutation by standardized agar doubling dilution method in presence of 20 ug/ml reserpine efflux pump inhibitor; procedure, shortened: as §3
Streptococcus pneumoniae [9] = assay: Antibacterial activity against Streptococcus pneumoniae M86A overexpressing patA, patB and inactivated patA with single mutation by standardized agar doubling dilution method
Procedure, shortened: (§5)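 MICs were determined by agar doubling dilution following BSAC guidelines, with no efflux inhibitor. Strains were grown in brain heart infusion broth for 24 h at 37°C in 5% CO2. Species identity was confirmed by Gram stain, optochin sensitivity and capsule test. Control strain R6 was tested alongside.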

Streptococcus pneumoniae [10] = assay: Antibacterial activity against fluoroquinolone-resistant Streptococcus pneumoniae M83 FQ-R overexpressing patA, patB by standardized agar doubling dilution method; procedure, shortened: as §1
Streptococcus pneumoniae [11] = assay: Antibacterial activity against fluoroquinolone, dye-susceptible Streptococcus pneumoniae M295 S overexpressing patA, patB by standardized agar doubling dilution method; procedure, shortened: as §2
Streptococcus pneumoniae [12] = assay: Antibacterial activity against Streptococcus pneumoniae M314 overexpressing patA, patB and inactivated patA with single mutation by standardized agar doubling dilution method in presence of 50 uM sodium orthovanadate efflux pump inhibitor; procedure, shortened: as §3
Streptococcus pneumoniae [13] = assay: Antibacterial activity against fluoroquinolone, dye-resistant Streptococcus pneumoniae by standardized agar doubling dilution method in presence of 50 uM sodium orthovanadate efflux pump inhibitor; procedure, shortened: as §2
Streptococcus pneumoniae [14] = assay: Antibacterial activity against Streptococcus pneumoniae M87B overexpressing patA, patB and inactivated patB with single mutation by standardized agar doubling dilution method; procedure, shortened: as §5
Streptococcus pneumoniae [15] = assay: Antibacterial activity against Streptococcus pneumoniae M305 overexpressing patA, patB and inactivated patB with single mutation by standardized agar doubling dilution method in presence of 20 ug/ml reserpine efflux pump inhibitor; procedure, shortened: as §3
Streptococcus pneumoniae [16] = assay: Antibacterial activity against Streptococcus pneumoniae M45A overexpressing patA, patB and inactivated patA with single mutation by standardized agar doubling dilution method in presence of 50 uM sodium orthovanadate efflux pump inhibitor
Procedure, shortened: (§6)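 MICs were determined by BSAC agar doubling dilution in the presence of sodium orthovanadate at 50 μM. Cultures were grown in BHI broth for 24 h at 37°C in 5% CO2, with R6 as control. Synergy was defined as an MIC reduction of ≥2 dilutions with the inhibitor present.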

Streptococcus pneumoniae [17] = assay: Antibacterial activity against Streptococcus pneumoniae M311 overexpressing patA, patB and inactivated patA with single mutation by standardized agar doubling dilution method in presence of 50 uM sodium orthovanadate efflux pump inhibitor; procedure, shortened: as §3
Streptococcus pneumoniae [18] = assay: Antibacterial activity against fluoroquinolone, dye-resistant Streptococcus pneumoniae M42 overexpressing patA, patB by standardized agar doubling dilution method; procedure, shortened: as §2
Streptococcus pneumoniae [19] = assay: Antibacterial activity against Streptococcus pneumoniae M318 overexpressing patA, patB and inactivated patA with single mutation by standardized agar doubling dilution method in presence of 50 uM sodium orthovanadate efflux pump inhibitor; procedure, shortened: as §6
Streptococcus pneumoniae [20] = assay: Antibacterial activity against Streptococcus pneumoniae M302 overexpressing patA, patB and inactivated patA with single mutation by standardized agar doubling dilution method in presence of 20 ug/ml reserpine efflux pump inhibitor; procedure, shortened: as §3
Streptococcus pneumoniae [21] = assay: Antibacterial activity against fluoroquinolone-resistant Streptococcus pneumoniae M79 FQ-R overexpressing patA, patB by standardized agar doubling dilution method in presence of 50 uM sodium orthovanadate efflux pump inhibitor; procedure, shortened: as §1
Streptococcus pneumoniae [22] = assay: Antibacterial activity against fluoroquinolone, dye-resistant Streptococcus pneumoniae M74 overexpressing patA, patB by standardized agar doubling dilution method in presence of 20 ug/ml reserpine efflux pump inhibitor; procedure, shortened: as §2
Streptococcus pneumoniae [23] = assay: Antibacterial activity against Streptococcus pneumoniae M46B overexpressing patA, patB and inactivated patB with single mutation by standardized agar doubling dilution method; procedure, shortened: as §5
Streptococcus pneumoniae [24] = assay: Antibacterial activity against fluoroquinolone, dye-susceptible Streptococcus pneumoniae by standardized agar doubling dilution method in presence of 20 ug/ml reserpine efflux pump inhibitor; procedure, shortened: as §2
Streptococcus pneumoniae [25] = assay: Antibacterial activity against Streptococcus pneumoniae M315 overexpressing patA, patB and inactivated patA with single mutation by standardized agar doubling dilution method in presence of 20 ug/ml reserpine efflux pump inhibitor; procedure, shortened: as §3
Streptococcus pneumoniae [26] = assay: Antibacterial activity against fluoroquinolone, dye-resistant Streptococcus pneumoniae M50 overexpressing patA, patB by standardized agar doubling dilution method in presence of 50 uM sodium orthovanadate efflux pump inhibitor; procedure, shortened: as §2
Streptococcus pneumoniae [27] = assay: Antibacterial activity against Streptococcus pneumoniae M309 overexpressing patA, patB and inactivated patB with single mutation by standardized agar doubling dilution method; procedure, shortened: as §3

Row | SMILES | MIC (Streptococcus pneumoniae [1]) [µg/mL] | MIC (Streptococcus pneumoniae [2]) [µg/mL] | MIC (Streptococcus pneumoniae [3]) [µg/mL] | MIC (Streptococcus pneumoniae [4]) [µg/mL] | MIC (Streptococcus pneumoniae [5]) [µg/mL] | MIC (Streptococcus pneumoniae [6]) [µg/mL] | MIC (Streptococcus pneumoniae [7]) [µg/mL] | MIC (Streptococcus pneumoniae [8]) [µg/mL] | MIC (Streptococcus pneumoniae [9]) [µg/mL] | MIC (Streptococcus pneumoniae [10]) [µg/mL] | MIC (Streptococcus pneumoniae [11]) [µg/mL] | MIC (Streptococcus pneumoniae [12]) [µg/mL] | MIC90 (Streptococcus pneumoniae [13]) [µg/mL] | MIC (Streptococcus pneumoniae [14]) [µg/mL] | MIC (Streptococcus pneumoniae [15]) [µg/mL] | MIC (Streptococcus pneumoniae [16]) [µg/mL] | MIC (Streptococcus pneumoniae [17]) [µg/mL] | MIC (Streptococcus pneumoniae [18]) [µg/mL] | MIC (Streptococcus pneumoniae [19]) [µg/mL] | MIC (Streptococcus pneumoniae [20]) [µg/mL] | also measured
1 | O=C(O)c1cn(C2CC2)c2cc(N3CCNCC3)c(F)cc2c1=O [CIPROFLOXACIN] | 32 (≈ 96.6 µM) | 64 (≈ 193 µM) | 4 | 0.25 | 2 | 1 | 8 | 4 | 1 (≈ 3.02 µM) | 64 (≈ 193 µM) | 1 (≈ 3.02 µM) | 8 | 8 | 8 (≈ 24.1 µM) | 8 | 1 | 4 | 64 (≈ 193 µM) | 16 | 4 | MIC (Streptococcus pneumoniae [21]): 16 µg/mL; MIC (Streptococcus pneumoniae [22]): 32 µg/mL; MIC (Streptococcus pneumoniae [23]): 0.12 µg/mL (≈ 0.362 µM); MIC90 (Streptococcus pneumoniae [24]): 0.5 µg/mL; MIC (Streptococcus pneumoniae [25]): 1 µg/mL; MIC (Streptococcus pneumoniae [26]): 32 µg/mL; MIC (Streptococcus pneumoniae [27]): 4 µg/mL (≈ 12.1 µM)
2 | CC[n+]1c(-c2ccccc2)c2cc(N)ccc2c2ccc(N)cc21.[Br-] [HOMIDIUM BROMIDE] | 2 | 4 | 0.5 | 0.5 | 0.5 | 0.5 | 1 | 0.5 | 0.5 | 8 | 2 | 0.5 | 1 | 0.5 | 0.5 | 0.5 | 8 | 8 | 0.5 | 0.5 | MIC (Streptococcus pneumoniae [21]): 0.5 µg/mL; MIC (Streptococcus pneumoniae [22]): 0.5 µg/mL; MIC (Streptococcus pneumoniae [23]): 0.5 µg/mL; MIC90 (Streptococcus pneumoniae [24]): 0.25 µg/mL; MIC (Streptococcus pneumoniae [25]): 0.12 µg/mL; MIC (Streptococcus pneumoniae [26]): 1 µg/mL; MIC (Streptococcus pneumoniae [27]): 16 µg/mL
